Test results published in publication PMC4049353 (Steroids, 2014).
pIC50, pKd: −log10 of the molar value. Where “and” joins values, the source holds several entries; their conditions need not be identical. Equal values may be shown once.

Columns and labels:
[1] = test system: TNFα-induced NF-κB activation; assay: suppression of TNFα-induced NF-κB activation in HEK-Blue CD40L sensor cells; format: cell-based, human; details: for pIC50: Homo sapiens, HEK-Blue, 20 h, read-out: TNFα, IC50; for rRBATNFα: relative potency from TNFα IC50, DEX = 100
In short: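 Cells used: HEK293 stably expressing human CD40 and an NF-κB/AP-1-inducible SEAP, seeded at about 5 × 10⁴ cells/well in 1% FBS DMEM. TNFα (3 ng/mL) added with test compound at 0, 0.01, 0.1, 1.0, 10, 100 or 1000 nM; incubated 20 h at 37°C, 5% CO₂. SEAP quantified with QUANTI-Blue at 620–655 nm. Five independent experiments, triplicates or quadruplicates. Percent suppression fitted to a Hill equation (bottom zero; shared Emax and nH).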

[2] = test system: CD40L-induced NF-κB activation; assay: suppression of CD40L-induced NF-κB activation in HEK-Blue CD40L sensor cells; format: cell-based, human; details: for pIC50: Homo sapiens, HEK-Blue, 30 h, read-out: CD40L, IC50; for CD40L/TNFα pot.: potency ratio of CD40L assay vs TNFα assay; for rRBACD40L: relative potency from CD40L IC50, DEX = 100
In short: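 Reporter HEK293 cells (human CD40; NF-κB/AP-1-driven SEAP) at about 5 × 10⁴ cells/well in 1% FBS DMEM. Stimulated with CD40L (CD154, 25 ng/mL) plus test compound at 0–1000 nM (10-fold steps) for 30 h at 37°C, 5% CO₂. SEAP read by QUANTI-Blue at 620–655 nm. Five independent experiments in triplicate or quadruplicate. Percent suppression vs stimulation alone fitted to a Hill model (bottom fixed at zero; Emax and nH shared).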

[3] = test system: glucocorticoid receptor (GR); details: cited from earlier work; for rRBAlit: relative receptor binding affinity, DEX = 100; for pKd: read-out: Kd,lit, consensus average of published GR binding values
[4] = test system: NF-κB activation in HEK-Blue CD40L sensor cells; assay: ligand-induced NF-κB activation of HEK-Blue CD40L sensor cells; format: cell-based, human; details: one-site specific binding model
In short: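 HEK293 cells stably carrying human CD40 and a SEAP reporter under the IFN-β minimal promoter with five NF-κB and five AP-1 sites. Grown in DMEM (4.5 g/L glucose, 10% FBS, 2 mM L-glutamine), then resuspended in 1% FBS medium. Stimulated with FLAG-tagged TNFα or CD40L (CD154) over a concentration series. SEAP measured with QUANTI-Blue at 620–655 nm; data fitted with a one-site specific binding model.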

CD40 = details: read-out: Kd CD40L – CD40; cell-free binding; cited from earlier work
CD40 (Homo sapiens) = CD40 (Homo sapiens) (UniProt P25942); details: cited from earlier work
UniProt P25942, sequence (P25942 21-277): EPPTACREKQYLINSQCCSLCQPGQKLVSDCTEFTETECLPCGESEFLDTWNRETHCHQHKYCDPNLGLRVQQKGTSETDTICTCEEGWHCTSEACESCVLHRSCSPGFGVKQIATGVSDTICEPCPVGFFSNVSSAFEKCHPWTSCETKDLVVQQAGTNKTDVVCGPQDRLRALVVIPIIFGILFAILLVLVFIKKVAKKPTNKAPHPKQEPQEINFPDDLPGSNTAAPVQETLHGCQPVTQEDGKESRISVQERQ

TNF-R1 = details: read-out: Kd TNFα – TNF-R1; cell-free binding; cited from earlier work

CD40L, sequence (P29965 113-261): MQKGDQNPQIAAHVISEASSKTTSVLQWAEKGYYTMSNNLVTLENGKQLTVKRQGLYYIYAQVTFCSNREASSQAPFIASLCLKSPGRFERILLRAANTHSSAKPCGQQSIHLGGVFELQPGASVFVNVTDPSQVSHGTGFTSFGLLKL

## C[C@@H]1C[C@H]2[C@@H]3CCC4=CC(=O)C=C[C@]4(C)[C@@]3(F)[C@@H](O)C[C@]2(C)[C@@]1(O)C(=O)CO [DEX, dexamethasone]
[1]
  pIC50: 8.53
  rRBATNFα: 100.0
[2]
  pIC50: 8.72
  CD40L/TNFα pot.: 1.55
  rRBACD40L: 100.0
[3]
  rRBAlit: 100.0

## CCOC(=O)O[C@]1(C(=O)OCCl)CC[C@H]2[C@@H]3CCC4=CC(=O)C=C[C@]4(C)[C@H]3[C@@H](O)C[C@@]21C [LE, loteprednol etabonate]
[1]
  pIC50: 9.10
  rRBATNFα: 372.6
[2]
  pIC50: 10.22
  CD40L/TNFα pot.: 13.96
  rRBACD40L: 3357.0
[3]
  pKd: 8.36
  rRBAlit: 150.0

## CCC(=O)OCC(=O)[C@@]1(OC(=O)CC)[C@@H](C)C[C@H]2[C@@H]3CCC4=CC(=O)C=C[C@]4(C)[C@@]3(Cl)[C@@H](O)C[C@@]21C [BDP, beclomethasone dipropionate]
[1]
  pIC50: 10.00
  rRBATNFα: 2952.7
[2]
  pIC50: 9.66
  CD40L/TNFα pot.: 0.46
  rRBACD40L: 872.2

## CC1(C)O[C@@H]2C[C@H]3[C@@H]4CCC5=CC(=O)C=C[C@]5(C)[C@@]4(F)[C@@H](O)C[C@]3(C)[C@]2(C(=O)CO)O1 [TA, triamcinolone acetonide]
[1]
  pIC50: 9.12
  rRBATNFα: 387.4
[2]
  pIC50: 9.37
  CD40L/TNFα pot.: 1.77
  rRBACD40L: 442.1
[3]
  pKd: 8.61
  rRBAlit: 270.0

## CD40L: FLAG-tagged ligand used for stimulation in the cell assays (Axxora)
[4]
  median effective concentration (EC50) for NF-κB activation: 0.041 mg/L and ~0.04 mg/L
CD40
  pKd: ~9.00

## C[C@]12C=CC(=O)C=C1CC[C@@H]1[C@@H]2[C@@H](O)C[C@@]2(C)[C@H]1CC[C@]2(O)C(=O)CO [PRED, prednisolone]
[1]
  pIC50: 7.85
  rRBATNFα: 20.6
[2]
  pIC50: 9.52
  CD40L/TNFα pot.: 47.49
  rRBACD40L: 632.9
[3]
  GR rRBA: ≈ 20 % of dexamethasone
  rRBAlit: 19.0

## CD40L (from UniProt P29965)
CD40 (Homo sapiens)
  pKd: 9.00

## CCC(=O)O[C@]1(C(=O)CCl)[C@@H](C)C[C@H]2[C@@H]3CCC4=CC(=O)C=C[C@]4(C)[C@@]3(F)[C@@H](O)C[C@@]21C [CP, clobetasol propionate]
[1]
  pIC50: 10.70
  rRBATNFα: 13074.5
[2]
  pIC50: 11.00
  CD40L/TNFα pot.: 1.62
  rRBACD40L: 13653.4
[3]
  pKd: 10.00
  rRBAlit: 6300.0

## C[C@]12CCC(=O)C=C1CC[C@@H]1[C@@H]2[C@@H](O)C[C@@]2(C)[C@H]1CC[C@]2(O)C(=O)CO [HC, hydrocortisone]
[1]
  pIC50: 7.81
  rRBATNFα: 18.9
[2]
  pIC50: 9.27
  CD40L/TNFα pot.: 28.75
  rRBACD40L: 350.3
[3]
  rRBAlit: 10

## TNFα
[4]
  median effective concentration (EC50) for NF-κB activation: 0.0027 mg/L and ~0.003 mg/L
TNF-R1
  pKd: ~9.30
